The subject of series [1] is H69AR. Briefly: Reversal of Daunorubicin resistance in human NCI-H69AR cells assessed as Daunorubicin GI50 at 0.1 uM measured for 72 hrs by MTT assay. Format: functional. The procedure, abridged: (§1)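 Reversal assay: resistant lines (A2780/ADR, H69AR, MDCK II BCRP) and parental lines seeded as for MTT assay with modulator solutions of 1, 10 and 100 µM added (final 0.1, 1, 10 µM) and daunorubicin (P-gp, MRP1) or SN-38 (BCRP) at final 10 nM–10 µM. 72 h, MTT read-out; GI50 by variable-slope fit. Resistance factor = resistant/sensitive GI50; potentiation factor = GI50 without/with modulator.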
(In general: Tetrazolium assays rely on reduction of a dye to a coloured formazan, in cell work by metabolically active cells.)

The nature of series [2]: Reversal of SN-38 resistance in dog MDCK-II-BCRP cells assessed as SN-38 GI50 at 1 uM measured for 72 hrs by MTT assay. Format: functional. The settings on record: Canis lupus familiaris. The procedure, abridged: as §1
In series [3] the target is Multidrug resistance-associated protein 1 (Homo sapiens, UniProt P33527). Briefly: Inhibition of MRP1 in human NCI-H69AR cells incubated for 180 mins in presence of daunorubicin by flow cytometry analysis. It is filed as cell-based. The procedure, abridged: (§2)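 H69AR cells (doxorubicin-selected small cell lung cancer, RPMI-1640/20% FBS), about 60,000 per well, preincubated 15 min with compound (100 nM–100 µM added solutions, in unsupplemented medium), then daunorubicin (30 µM solution added); steady state after 180 min, 37 °C, 5% CO2. Cells resuspended; flow cytometry, 488 nm excitation, FL3 (≥670 nm). Reference inhibitor 75 at 10 µM = 100%; Imax relative to it.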
Sequence of Multidrug resistance-associated protein 1 (P33527 whole entry): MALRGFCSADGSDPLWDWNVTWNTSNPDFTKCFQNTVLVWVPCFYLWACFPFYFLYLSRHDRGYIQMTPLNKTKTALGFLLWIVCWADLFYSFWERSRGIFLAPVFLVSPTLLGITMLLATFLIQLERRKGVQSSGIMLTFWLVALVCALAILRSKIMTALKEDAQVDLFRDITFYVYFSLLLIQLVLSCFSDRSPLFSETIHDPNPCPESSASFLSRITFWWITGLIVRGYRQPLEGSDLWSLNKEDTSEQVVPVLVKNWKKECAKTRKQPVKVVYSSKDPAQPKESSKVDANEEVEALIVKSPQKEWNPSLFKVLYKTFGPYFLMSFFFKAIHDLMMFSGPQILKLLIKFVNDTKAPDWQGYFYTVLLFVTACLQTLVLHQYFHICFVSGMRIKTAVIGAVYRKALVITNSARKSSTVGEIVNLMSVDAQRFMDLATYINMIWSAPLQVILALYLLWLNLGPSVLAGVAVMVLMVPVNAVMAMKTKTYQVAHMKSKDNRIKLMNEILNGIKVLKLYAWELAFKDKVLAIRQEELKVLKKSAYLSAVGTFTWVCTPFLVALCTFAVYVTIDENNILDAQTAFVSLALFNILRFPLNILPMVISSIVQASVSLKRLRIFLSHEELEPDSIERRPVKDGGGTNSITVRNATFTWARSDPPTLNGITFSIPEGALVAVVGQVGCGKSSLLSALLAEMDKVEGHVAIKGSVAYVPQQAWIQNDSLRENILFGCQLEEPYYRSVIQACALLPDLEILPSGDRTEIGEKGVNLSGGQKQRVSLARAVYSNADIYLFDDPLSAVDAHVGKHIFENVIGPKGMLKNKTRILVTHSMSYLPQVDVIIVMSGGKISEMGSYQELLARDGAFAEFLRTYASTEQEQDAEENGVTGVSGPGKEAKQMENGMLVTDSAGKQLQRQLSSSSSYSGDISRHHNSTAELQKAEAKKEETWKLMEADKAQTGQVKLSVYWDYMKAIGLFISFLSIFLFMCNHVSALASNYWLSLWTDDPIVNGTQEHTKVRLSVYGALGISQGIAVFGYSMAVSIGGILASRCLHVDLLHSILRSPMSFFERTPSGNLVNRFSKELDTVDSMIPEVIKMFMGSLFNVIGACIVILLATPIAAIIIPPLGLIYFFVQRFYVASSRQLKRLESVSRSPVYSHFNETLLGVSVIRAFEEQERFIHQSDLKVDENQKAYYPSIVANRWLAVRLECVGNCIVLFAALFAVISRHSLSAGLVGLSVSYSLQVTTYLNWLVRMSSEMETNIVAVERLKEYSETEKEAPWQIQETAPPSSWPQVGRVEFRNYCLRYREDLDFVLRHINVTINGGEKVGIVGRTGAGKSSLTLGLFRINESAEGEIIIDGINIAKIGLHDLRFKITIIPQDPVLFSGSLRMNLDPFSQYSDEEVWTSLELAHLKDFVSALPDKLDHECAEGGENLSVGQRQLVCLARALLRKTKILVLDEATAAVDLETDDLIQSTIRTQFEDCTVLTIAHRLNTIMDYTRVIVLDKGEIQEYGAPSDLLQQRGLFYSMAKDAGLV

Series [4] concerns the target T1, Broad substrate specificity ATP-binding cassette transporter ABCG2 (Homo sapiens, UniProt Q9UNQ0).
T1 sequence (Q9UNQ0 whole entry): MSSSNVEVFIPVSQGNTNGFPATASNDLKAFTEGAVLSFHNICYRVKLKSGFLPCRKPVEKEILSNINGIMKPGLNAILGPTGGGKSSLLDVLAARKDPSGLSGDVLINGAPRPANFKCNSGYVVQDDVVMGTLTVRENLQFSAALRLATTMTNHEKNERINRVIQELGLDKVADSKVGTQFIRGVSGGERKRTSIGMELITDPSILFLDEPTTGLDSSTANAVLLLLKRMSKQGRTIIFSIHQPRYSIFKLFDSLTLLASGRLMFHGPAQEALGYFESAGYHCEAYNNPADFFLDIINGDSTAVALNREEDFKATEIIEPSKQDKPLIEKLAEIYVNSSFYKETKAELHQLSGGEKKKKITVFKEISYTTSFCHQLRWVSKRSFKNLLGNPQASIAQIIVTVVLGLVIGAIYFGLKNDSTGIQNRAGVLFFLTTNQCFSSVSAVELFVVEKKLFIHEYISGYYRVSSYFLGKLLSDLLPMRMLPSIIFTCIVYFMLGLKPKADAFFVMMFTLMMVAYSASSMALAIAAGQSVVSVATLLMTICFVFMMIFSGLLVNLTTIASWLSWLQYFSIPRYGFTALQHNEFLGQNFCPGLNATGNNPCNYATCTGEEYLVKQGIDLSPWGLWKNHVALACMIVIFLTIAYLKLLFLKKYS
Briefly: Inhibition of BCRP (unknown origin) expressed in dog MDCK-II cells using pheophorbide A as substrate preincubated for 20 mins followed by substrate addition and measured after 120 mins by flow cytometry analysis. It is filed as cell-based. The procedure, abridged:
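MDCK II cells transfected with human wild-type BCRP cDNA C-terminally fused to GFP, grown in DMEM/10% FBS. About 45,000 cells per well preincubated 20 min at 37 °C, 5% CO2 with compound (100 nM–100 µM added solutions), then pheophorbide A (5 µM solution added) for 120 min to steady state. Resuspended; flow cytometry, 488 nm excitation, FL3 (≥670 nm); GFP in FL1. Reference inhibitor 24 at 10 µM = 100%.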
In general terms: A flow cytometer gives signals particle by particle.

Series [5] deals with P-gp (ABCB1) (Homo sapiens, UniProt P08183). Briefly: Inhibition of P-gp (unknown origin) at 10 uM incubated for 30 mins by calcein AM analysis relative to control. The settings on record: probe calcein AM. The procedure, abridged: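 A2780/ADR cells (doxorubicin-selected, P-gp overexpressing), about 30,000 per well in Krebs-HEPES buffer pH 7.4, incubated 30 min at 37 °C with compound (100 nM–100 µM added solutions). Calcein AM (3.125 µM solution added) then fluorescence read every 60 s at 37 °C, ex 485/em 520 nm; slope over minutes 5–30 plotted vs log concentration. Cyclosporine A 10 µM = 100% inhibition, buffer = 0%.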
Sequence of P-gp (ABCB1) (Homo sapiens, UniProt P08183) (P08183 whole entry): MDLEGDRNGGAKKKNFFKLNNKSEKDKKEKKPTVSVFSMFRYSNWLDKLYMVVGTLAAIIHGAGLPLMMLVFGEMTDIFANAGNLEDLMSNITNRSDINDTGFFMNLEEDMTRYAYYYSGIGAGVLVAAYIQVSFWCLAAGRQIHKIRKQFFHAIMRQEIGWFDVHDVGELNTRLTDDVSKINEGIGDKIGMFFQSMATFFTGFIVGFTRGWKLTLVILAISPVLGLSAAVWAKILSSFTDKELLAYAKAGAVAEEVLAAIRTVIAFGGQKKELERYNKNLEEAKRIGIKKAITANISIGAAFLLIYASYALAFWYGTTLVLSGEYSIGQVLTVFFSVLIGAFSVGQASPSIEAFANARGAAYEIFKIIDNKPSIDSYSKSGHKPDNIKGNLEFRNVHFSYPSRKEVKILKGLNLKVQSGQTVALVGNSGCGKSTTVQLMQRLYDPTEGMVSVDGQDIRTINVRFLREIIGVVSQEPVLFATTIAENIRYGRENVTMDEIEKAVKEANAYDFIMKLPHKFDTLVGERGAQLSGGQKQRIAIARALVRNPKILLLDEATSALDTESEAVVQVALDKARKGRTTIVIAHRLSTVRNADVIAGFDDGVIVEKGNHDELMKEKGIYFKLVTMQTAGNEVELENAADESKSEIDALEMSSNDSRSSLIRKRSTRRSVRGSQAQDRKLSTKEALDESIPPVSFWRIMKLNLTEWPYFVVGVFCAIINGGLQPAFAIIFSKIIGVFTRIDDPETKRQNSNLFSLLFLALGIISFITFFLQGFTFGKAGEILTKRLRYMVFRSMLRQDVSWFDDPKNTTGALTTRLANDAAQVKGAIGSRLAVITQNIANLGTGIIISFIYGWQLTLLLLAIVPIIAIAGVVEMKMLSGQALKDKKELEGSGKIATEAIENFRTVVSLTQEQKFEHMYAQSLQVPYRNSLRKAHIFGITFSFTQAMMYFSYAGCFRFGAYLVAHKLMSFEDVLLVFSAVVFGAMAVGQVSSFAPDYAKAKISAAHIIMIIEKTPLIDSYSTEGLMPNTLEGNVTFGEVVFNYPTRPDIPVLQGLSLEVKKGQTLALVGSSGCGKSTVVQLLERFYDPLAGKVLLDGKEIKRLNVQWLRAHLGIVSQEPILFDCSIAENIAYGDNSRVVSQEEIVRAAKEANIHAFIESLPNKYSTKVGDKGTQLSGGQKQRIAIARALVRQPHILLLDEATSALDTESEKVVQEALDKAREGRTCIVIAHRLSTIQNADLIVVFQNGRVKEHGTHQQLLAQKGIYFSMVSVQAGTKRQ

Another series has as its target MRP1 (Homo sapiens, UniProt P33527). Briefly: Inhibition of MRP1 in human NCI-H69AR cells at 10 uM incubated for 180 mins in presence of daunorubicin by flow cytometry analysis relative to control. It is filed as cell-based. The settings on record: probe daunorubicin. The procedure, abridged:
as §2

A further series deals with A2780. Briefly: Antiproliferative activity against human A2780 cells assessed as reduction in cell viability measured for 72 hrs bt MTT assay. Format: functional.
The test system of series [6] is H69AR. Nature of the series: Antiproliferative activity against human NCI-H69AR cells assessed as reduction in cell viability measured for 72 hrs bt MTT assay. Format: functional.
In series [7] the test system is P-gp (ABCB1). Nature of the series: Therapeutic index, ratio of GI50 for antiproliferative activity against human A2780 ADR cells to IC50 for inhibition of P-gp (unknown origin). Format: toxicity, cell-based. The procedure, abridged: (§3)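 Ratio of MTT-assay GI50 to transport-inhibition IC50, both in the resistant line. GI50 comes from 72 h exposure at 37 °C to dilutions up to 1000 µM, with medium as 100% and 10% DMSO as 0% viability. IC50 comes from calcein AM (A2780/ADR), daunorubicin (H69AR) or pheophorbide A (MDCK II BCRP) accumulation.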

Another series deals with BCRP (ABCG2). Briefly: Therapeutic index, ratio of GI50 for antiproliferative activity against dog MDCK-II-BCRP cells to IC50 for inhibition of BCRP (unknown origin) expressed in dog MDCK-II cells. It is filed as toxicity, cell-based. The procedure, abridged: as §3
A short description of series [8]: Potentiation factor, ratio of GI50 for daunorubicin resistant human A2780 ADR cells expressing P-gp cells to GI50 for reversal of daunorubicin resistance in human A2780 ADR cells assessed as daunorubicin GI50 at 1 uM by MTT assay (reference value: 1 uM). It is filed as functional. The procedure, abridged:
as §1

In series [9] the test system is H69AR. Briefly: Potentiation factor, ratio of GI50 for daunorubicin resistant human NCI-H69AR cells expressing MRP1 cells to GI50 for reversal of daunorubicin resistance in human NCI-H69AR cells assessed as daunorubicin GI50 at 1 uM (reference value: 1 uM). Format: functional. The procedure, abridged: as §1
Series [10] in a line: Potentiation factor, ratio of GI50 for SN-38 resistant dog MDCK-II-BCRP cells expressing BCRP cells to GI50 for reversal of SN-38 resistance in dog MDCK-II-BCRP cells assessed as SN-38 GI50 at 0.1 uM (reference value: 1 uM). Format: functional, Canis lupus familiaris. The procedure, abridged: as §1
Series [11] is described as follows: Potentiation factor, ratio of GI50 for SN-38 resistant dog MDCK-II-BCRP cells expressing BCRP cells to GI50 for reversal of SN-38 resistance in dog MDCK-II-BCRP cells assessed as SN-38 GI50 at 10 uM (reference value: 1 uM). It is filed as functional, Canis lupus familiaris. The procedure, abridged:
as §1

Where only a bound is given, the exact number is not on record here.

Sequence of MRP1 (P33527 whole entry): as the sequence (P33527 whole entry) above

In general, GI50 refers to the concentration giving 50% growth inhibition. As usually defined, the IC50 is the concentration that gives 50% inhibition. In general, inhibition refers to the percentage by which the read-out fell short of the control. Regarding `N#Cc1cn(CCCc2ccccc2)c2c(N3CCN(CCc4c[nH]c5ccccc45)CC3)ncnc12`, the GI50 in the series on H69AR [1] turned out to be 2.1 µM; in series [2] it was 0.211 µM; in the series with A2780, 6.36 µM; in the series on H69AR [6] it was 152 µM. The results for the IC50 in series [3] and in series [4] were 0.501 µM and 1.69 µM, respectively. The inhibition at 0.5 h, 10 µM at P-gp (ABCB1) [5] was above 25%. Moreover, the inhibition at 3 h, 10 µM at MRP1 was above 25%. Also, the selectivity ratio in the series on P-gp (ABCB1) [7] was found to be 9.4; in the series on BCRP (ABCG2) it was 14. Moreover, the RatioGI50 in series [8] is recorded as 9.8. The PF with H69AR [9] was 3.3; in series [10] it was 1.9; in [11], 28.

Values taken from ChEMBL document CHEMBL5260824, “9-Deazapurines as Broad-Spectrum Inhibitors of the ABC Transport Proteins P-Glycoprotein, Multidrug Resistance-Associated Protein 1, and Breast Cancer Resistance Protein” (J Med Chem, 2017).
